From ChEMBL document CHEMBL3352185, “Design, synthesis, and antibacterial properties of dual-ligand inhibitors of acetyl-CoA carboxylase” (2014)
In brackets after ≈: the same amount, converted by molar mass. Activity calls are given as the source filed them. No cut-off for these calls is given here.

Tests used:
Escherichia coli [1] = assay: Antibacterial activity against Escherichia coli D21 IpxC101 deletion mutant after 18 to 24 hrs by two-fold broth microdilution method; assay type: functional
Summary of the method: (§1)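 CLSI broth microdilution in cation-adjusted Mueller Hinton (MHII) broth. Strains streaked on agar and grown overnight at 35 °C. […] Value is the MIC.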

Staphylococcus aureus [2] = assay: Antibacterial activity against moiramide-resistant Staphylococcus aureus ATCC 29213 after 18 to 24 hrs by two-fold broth microdilution method; assay type: functional; summary of the method: as §1
Escherichia coli [3] = assay: Antibacterial activity against wild type Escherichia coli D21 after 18 to 24 hrs by two-fold broth microdilution method; assay type: functional; summary of the method: as §1
Pseudomonas aeruginosa [4] = assay: Antibacterial activity against wild type Pseudomonas aeruginosa PAO1 after 18 to 24 hrs by two-fold broth microdilution method; assay type: functional; summary of the method: as §1
Pseudomonas aeruginosa [5] = assay: Antibacterial activity against Pseudomonas aeruginosa PAO1 mexAB/mexCD/mexXY/mexHI/opmH deletion mutant after 18 to 24 hrs by two-fold broth microdilution method
Staphylococcus aureus [6] = assay: microbe, parasite or virus in culture; conditions: ATCC 29213
Staphylococcus aureus [7] = assay: microbe, parasite or virus in culture; conditions: ATCC 29213; remark: listed apart in the source
Escherichia coli [8] = assay: Antibacterial activity against Escherichia coli D21 IpxC101/tolC deletion mutant after 18 to 24 hrs by two-fold broth microdilution method; assay type: functional; summary of the method: as §1
[9] = test system: Staphylococcus epidermidis; assay: Antibacterial activity against wild type Staphylococcus epidermidis ATCC 35984 after 18 to 24 hrs by two-fold broth microdilution method; assay type: functional
Summary of the method: (§2)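 MICs were determined by CLSI broth microdilution in cation-adjusted Mueller Hinton (MHII) broth. Organisms were first streaked on agar and grown overnight at 35 °C. Compounds were dissolved in 100% DMSO and tested as 2-fold serial dilutions. A standardized inoculum was incubated with compound for 18−24 h at 35 °C. The norA strain is an otherwise isogenic S. aureus carrying a gain-of-function NorA mutation.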

Enterococcus faecalis = assay: Antibacterial activity against wild type Enterococcus faecalis ATCC 29212 after 18 to 24 hrs by two-fold broth microdilution method; assay type: functional; summary of the method: as §2
Escherichia coli [10] = assay: Antibacterial activity against Escherichia coli D21 tolC deletion mutant after 18 to 24 hrs by two-fold broth microdilution method; assay type: functional; summary of the method: as §1
Escherichia coli [11] = assay: Antibacterial activity against moiramide-resistant Escherichia coli D21 tolC deletion mutant after 18 to 24 hrs by two-fold broth microdilution method; assay type: functional; summary of the method: as §1
Escherichia coli [12] = assay: Competitive inhibition of Escherichia coli biotin carboxylase
Escherichia coli [13] = assay: Ratio of MPC for Escherichia coli D21 tolC deletion mutant to MIC for Escherichia coli D21 tolC deletion mutant; assay type: functional
Summary of the method: (§3)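 Single-step selection on MHII agar: compound added to molten agar cooled to 55 °C, at 2-fold increasing concentrations. Overnight MHII broth culture of E. coli tolC concentrated by centrifugation; 4 × 10^9 CFU plated per plate, CFU counted by serial dilution. Plates monitored for resistant colonies. MPC is the lowest consecutive concentration fully suppressing resistant mutants. Ratio is MPC to broth microdilution MIC.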

Escherichia coli [14] = assay: Non competitive inhibition of Escherichia coli acetyl-CoA carboxylase using acetyl-CoA as substrate in presence of ATP
Escherichia coli [15] = assay: Antibacterial activity against Escherichia coli D21 tolC deletion mutant assessed as mutant prevention concentration after 18 to 24 hrs by two-fold broth microdilution method; assay type: functional; summary of the method: as §3
Escherichia coli [16] = assay: Competitive inhibition of Escherichia coli acetyl-CoA carboxylase using acetyl-CoA as substrate in presence of ATP
Summary of the method: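 ACC holoenzyme activity was measured with a pyruvate kinase/lactate dehydrogenase coupled assay. Mix: 0.5 mM phosphoenolpyruvate, 0.2 mM NADH, 20 mM MgCl2, 15 mM bicarbonate, 100 mM HEPES pH 8.0. ATP was fixed at 5 μM, acetyl-CoA was varied from 50 to 1000 μM, and inhibitor was used at fixed increasing concentrations. Initial velocities were fitted to a competitive equation to give Kis.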

Escherichia coli [17] = assay: Antibacterial activity against Escherichia coli JM109 at 1 to 100 uM after 4 hrs by UV-Vis spectrophotometry in presence of PBMN; assay type: functional, organism-based
Summary of the method: (§4)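 E. coli JM109 was grown overnight in LB at 37 °C, then diluted into fresh LB tubes. Tubes received compound from a DMSO stock at final 1, 10, 50 or 100 μM, with or without polymyxin B nonapeptide at final 0.5, 1, 5 or 10 μg/mL. Tubes were incubated 4 h at 37 °C and growth was read as absorbance at 600 nm.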

Escherichia coli [18] = assay: Antibacterial activity against Escherichia coli JM109 at 1 to 100 uM after 4 hrs by UV-Vis spectrophotometry; assay type: functional, organism-based; summary of the method: as §4
Staphylococcus aureus [19] = assay: Selectivity ratio of MIC for moiramide-resistant Staphylococcus aureus ATCC 29213 to MIC for Staphylococcus aureus ATCC 29213; assay type: functional
Escherichia coli [20] = assay: Inhibition of Escherichia coli acetyl-CoA carboxylase
Summary of the method: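 Purified ACC complex was assayed by PK/LDH-coupled NADH oxidation in 100 mM HEPES pH 8.0, with 20 mM MgCl2 and 15 mM bicarbonate. One series varied ATP (0.8–56 μM) at 0.2 mM acetyl-CoA; the other varied acetyl-CoA (50–1000 μM) at 5 μM ATP. Each series was run at fixed increasing inhibitor levels. Kis and Kii came from fits to competitive or noncompetitive rate equations.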

Escherichia coli [21] = assay: Selectivity ratio of MIC for moiramide-resistant Escherichia coli D21 tolC deletion mutant to MIC for Escherichia coli D21 tolC deletion mutant; assay type: functional

Molecule | MIC (Escherichia coli [1]) | MIC (Staphylococcus aureus [2]) | MIC (Escherichia coli [3]) | MIC (Pseudomonas aeruginosa [4]) | MIC (Pseudomonas aeruginosa [5]) | MIC (Staphylococcus aureus [6]) | MIC (Staphylococcus aureus [7]) | MIC (Escherichia coli [8]) | MIC [9] | MIC (Enterococcus faecalis) | MIC (Escherichia coli [10]; Escherichia coli, D21) | MIC (Escherichia coli [11]) | Ratio (Escherichia coli [13]) | Kii (Escherichia coli [14]) | Kis (Escherichia coli [14]) | Activity (Escherichia coli [15]) | Kis (Escherichia coli [16]) | other results
NC[C@H]1O[C@H](O[C@H]2[C@H](O)[C@@H](O[C@H]3O[C@H](CO)[C@@H](O)[C@H](N)[C@H]3O)[C@H](N)C[C@@H]2N)[C@H](O)[C@@H](O)[C@@H]1O [KANAMYCIN] | 1 µg/mL (≈ 2.06 µM) | 2 µg/mL (≈ 4.13 µM) | 2 µg/mL (≈ 4.13 µM) | 128 µg/mL (≈ 264 µM) | 64 µg/mL (≈ 132 µM) | 4 µg/mL (≈ 8.26 µM) | 4 µg/mL (≈ 8.26 µM) | 0.5 µg/mL (≈ 1.03 µM) | > 128 µg/mL | 31 µg/mL (≈ 64 µM) | 2 µg/mL (≈ 4.13 µM) | 0.5 µg/mL (≈ 1.03 µM) | – | – | – | – | – | –
O=C(N[C@H](CO)[C@H](O)c1ccc([N+](=O)[O-])cc1)C(Cl)Cl [CHLORAMPHENICOL] | 4 µg/mL (≈ 12.4 µM) | – | 8 µg/mL (≈ 24.8 µM) | > 64 µg/mL | 2 µg/mL (≈ 6.19 µM) | 8 µg/mL (≈ 24.8 µM) | 8 µg/mL (≈ 24.8 µM) | 1 µg/mL (≈ 3.09 µM) | 8 µg/mL (≈ 24.8 µM) | 8 µg/mL (≈ 24.8 µM) | 1 µg/mL (≈ 3.09 µM) | – | – | – | – | – | – | –
Nc1ncc(C(=O)N(Cc2ccccc2)Cc2ccccc2)o1 | – | – | > 64 µg/mL | > 64 µg/mL | – | > 64 µg/mL | > 64 µg/mL | 16 µg/mL (≈ 52.1 µM) | > 64 µg/mL | > 64 µg/mL | 16 µg/mL (≈ 52.1 µM) | 8 µg/mL (≈ 26 µM) | >8 | 900 nM | 400 nM | >128 mg/L | – | Kis (Escherichia coli [12]): 0.8 µM
CO[C@H]1/C=C/O[C@@]2(C)Oc3c(C)c(O)c4c(O)c(c(/C=N/N5CCN(C)CC5)c(O)c4c3C2=O)NC(=O)/C(C)=C\C=C\[C@H](C)[C@H](O)[C@@H](C)[C@@H](O)[C@@H](C)[C@H](OC(C)=O)[C@@H]1C [RIFAMPIN] | 0.06 µg/mL (≈ 0.0729 µM) | – | 31 µg/mL (≈ 37.7 µM) | 31 µg/mL (≈ 37.7 µM) | 31 µg/mL (≈ 37.7 µM) | ≤ 0.03 µg/mL | ≤ 0.03 µg/mL | 0.5 µg/mL (≈ 0.608 µM) | ≤ 0.03 µg/mL | 0.5 µg/mL (≈ 0.608 µM) | 8 µg/mL (≈ 9.72 µM) | – | >8 | – | – | >64 mg/L | – | Activity (Escherichia coli [10]): >64 mg/L
GENTAMICIN | 0.12 µg/mL | – | 0.1 µg/mL | 2 µg/mL | – | – | – | < 0.03 µg/mL | 8 µg/mL | 8 µg/mL | – | – | – | – | – | – | – | MIC (Escherichia coli [10]): 0.24 µg/mL
CC(C)[C@H](NC(=O)C[C@H](NC(=O)CCCCCCCOc1ccc(CN(Cc2ccccc2)C(=O)c2cnc(N)o2)cc1)c1ccccc1)C(=O)[C@@H]1C(=O)NC(=O)[C@H]1C | – | > 64 µg/mL | > 64 µg/mL | > 64 µg/mL | – | 4 µg/mL (≈ 4.96 µM) | 4 µg/mL (≈ 4.96 µM) | 4 µg/mL (≈ 4.96 µM) | 1 µg/mL (≈ 1.24 µM) | 4 µg/mL (≈ 4.96 µM) | 8 µg/mL (≈ 9.91 µM) | 16 µg/mL (≈ 19.8 µM) | 8 | 9.6 nM | 16.9 nM | 64 mg/L | 5.5 nM | –
CC(C)[C@H](NC(=O)C[C@H](NC(=O)CCCCCCCCCCCCCCCOc1ccc(CN(Cc2ccccc2)C(=O)c2cnc(N)o2)cc1)c1ccccc1)C(=O)[C@@H]1C(=O)NC(=O)[C@H]1C | – | – | > 64 µg/mL | > 64 µg/mL | – | > 64 µg/mL | > 64 µg/mL | – | > 64 µg/mL | > 64 µg/mL | – | – | – | 33.7 nM | 28.7 nM | – | 5.2 nM | Activity (Escherichia coli [17]): Active; Activity (Escherichia coli [18]): inactive
C/C=C/C=C/C(=O)N[C@@H](CC(=O)N[C@H](C(=O)[C@@H]1C(=O)NC(=O)[C@H]1C)C(C)C)c1ccccc1 | 4 µg/mL (≈ 8.82 µM) | 8 µg/mL (≈ 17.6 µM) | > 64 µg/mL | > 64 µg/mL | 8 µg/mL (≈ 17.6 µM) | 1 µg/mL (≈ 2.2 µM) | 4 µg/mL (≈ 8.82 µM) | 0.5 µg/mL (≈ 1.1 µM) | 0.24 µg/mL (≈ 0.529 µM) | 8 µg/mL (≈ 17.6 µM) | 0.5 µg/mL (≈ 1.1 µM) | 4 µg/mL (≈ 8.82 µM) | 32 | – | – | 16 mg/L | 7.9 nM | Ratio (Staphylococcus aureus [19]): 8; INH (Escherichia coli [20]): 5 nM; Ratio (Escherichia coli [21]): 8
